Results gathered from unrelated publications.
Effect on: microbial growth

C#CCCCCC(=O)NC(C)C gave an MIC of over 100 µM (Staphylococcus aureus; NCTC8325).
The MIC of CC1=NN(CNc2ccccc2[N+](=O)[O-])C(=O)C1=NNn1c(-c2ccccc2)nc2ccccc2c1=O is reported as 50.4 µM (Micrococcus luteus; broth dilution; 24 h).
The MIC of O=C(O)CN1C(=O)/C(=C/c2c3ccccc3c(-c3ccc(N(c4ccccc4)c4ccccc4)cc3)c3ccccc23)NC1=S is reported as over 1000 mg/L (Micrococcus luteus; broth dilution; ATCC10240).
CNC(=O)c1ccc2c(c1)NC(=O)/C2=C(\Nc1cccc(CN(C)C)c1)c1ccccc1 has an MIC of over 30 µM (Staphylococcus aureus; NCTC8325).
The MIC of O=C(O)CN1C(=O)/C(=C/c2c3ccccc3c(-c3ccc(N(c4ccccc4)c4ccccc4)cc3)c3ccccc23)SC1=S is reported as 125 mg/L (Micrococcus luteus; broth dilution; ATCC10240).
O=C1NC(=O)/C(=C/c2ccc3c(c2)OC(F)(F)O3)S1 has an MIC of over 30 µM (Staphylococcus aureus; NCTC8325).
The MIC of O=C1NN=C(N=Cc2ccc(O)cc2O)C1=NNn1c(-c2ccccc2)nc2ccccc2c1=O is reported as 53.5 µM (Micrococcus luteus; broth dilution; 24 h).
The MIC of O=C1NC(=S)S/C1=C\c1c2ccccc2c(-c2ccc(N(c3ccccc3)c3ccccc3)cc2)c2ccccc12 is reported as over 1000 mg/L (Micrococcus luteus; broth dilution; ATCC10240).
For O=C(N[C@H](CO)[C@H](O)c1ccc([N+](=O)[O-])cc1)C(Cl)Cl, the MIC was 7 mg/L (Micrococcus flavus; broth dilution).
O=C1NC(=S)N/C1=C\c1c2ccccc2c(-c2ccc(N(c3ccccc3)c3ccccc3)cc2)c2ccccc12 has an MIC of over 1000 mg/L (Micrococcus luteus; broth dilution; ATCC10240).
With O=c1[nH]c(NCc2ccc(Cl)c(Cl)c2)nc2ncn(CCCCCN3CCOCC3)c12 the MIC was 2 mg/L (Lactobacillus acidophilus; agar dilution; 48 h).
The MIC of CC1=NN(CNC(=O)c2ccccc2)C(=O)C1=NNn1c(-c2ccccc2)nc2ccccc2c1=O is reported as 51.9 µM (Micrococcus luteus; broth dilution; 24 h).
COC(=O)c1sc(C(C)(C)C)cc1NC(=O)Nc1ccc(C)cc1 gave an MIC of over 100 µM (Staphylococcus aureus; NCTC8325).
For C/C=C(\C)c1cc(OC(=O)c2c(O)c(C)c(O)c(Cl)c2/C(C)=C/C)c(C)c(O)c1C(=O)O, the MIC was 32 mg/L (Micrococcus luteus; broth dilution; ML01).
O=C(O)CN1C(=O)/C(=C/c2ccc(-c3ccc(N(c4ccccc4)c4ccccc4)cc3)cc2)NC1=S has an MIC of 1.95 mg/L (Micrococcus luteus; broth dilution; ATCC10240).
The MIC of O=c1[nH]c(NCc2ccc(Cl)c(Cl)c2)nc2ncn(CCN3CCOCC3)c12 is reported as 4 mg/L (Lactobacillus acidophilus; agar dilution; 48 h).
With CN(C)[C@@H]1C(O)=C(C(N)=O)C(=O)[C@@]2(O)C(O)=C3C(=O)c4c(O)cccc4[C@@](C)(O)[C@H]3C[C@@H]12 the MIC was 0.5 µM (Staphylococcus aureus; NCTC8325).
